Most compounds without a hit are left out; they make up all but 2.2% or so of the library.
RORa activator = activators of orphan receptor RORA, primary screen, cell-based, luminescence; Nuclear receptor ROR-alpha (Homo sapiens), P35398; CHO-K1 Gal4-RORA LBD luciferase reporter; percent increase over mock-subtracted basal signal; activation, % at 10 µM; 1.5% of 65,000 active;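 active = activation above the mean of all tested compounds plus 3 SD, cut at about 49% in these data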;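 note: 0% = DMSO-treated RORA cells and 100% = added signal equal to DMSO minus mock-transfected cells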
MT1-MMP txn act = MT1-MMP promoter reporter activation – cell-based, luciferase luminescence, primary screen; HT1080 MT1-MMP promoter luciferase reporter, overnight; stronger effect = higher value; 0.16% of 86,000 active; activation factor at 10 µM; AID 750, 2007;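 active = activation factor of at least 2 for MT1-MMP transcription at 10 µM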
SF-1 act = activators of human SF-1, primary screen, cell-based, CHO-K1, Gal4-SF-1 LBD, luciferase luminescence. AID 522, 2006. 1.9% of 65,000 active. Steroidogenic factor 1 (Homo sapiens), Q13285. activation, % at 10 µM. CHO-K1 Gal4-SF-1 LBD luciferase reporter; % increase over DMSO SF-1-specific signal;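 active = activation above the mean activation of all tested compounds plus 3 SD, cut at about 50% in these data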
Target sequence (Q13285 whole entry, looked up, the tested form may be a part): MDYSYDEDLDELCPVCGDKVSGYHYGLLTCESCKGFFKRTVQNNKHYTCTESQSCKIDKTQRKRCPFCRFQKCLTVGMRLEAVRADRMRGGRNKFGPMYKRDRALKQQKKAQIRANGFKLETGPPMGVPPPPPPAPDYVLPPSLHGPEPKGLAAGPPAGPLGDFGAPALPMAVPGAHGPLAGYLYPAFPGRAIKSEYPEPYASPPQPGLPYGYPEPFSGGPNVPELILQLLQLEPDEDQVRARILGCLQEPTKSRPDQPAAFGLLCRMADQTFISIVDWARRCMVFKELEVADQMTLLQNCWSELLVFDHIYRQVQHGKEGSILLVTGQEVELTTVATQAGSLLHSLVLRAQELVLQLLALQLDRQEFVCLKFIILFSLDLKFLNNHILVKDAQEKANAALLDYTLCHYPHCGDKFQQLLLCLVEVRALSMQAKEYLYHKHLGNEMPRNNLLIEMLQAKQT
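Compound – one dose, 10 µM compound, 1% DMSO · Test system – transient Gal4-SF-1 LBD reporter, CHO-K1 · Input – 4,000 cells in each well · Read-out basis – percent activation relative to DMSO median and mock-transfected background · Replicates – single measurement per compound · Technique – steady-glow luciferase luminescence, read after 15 min reagent incubation · Timing – 20 h compound treatment, 37 °C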
TNAP act DEA = human TNAP enzyme activators, primary screen, biochemical, luminescent, intermediate phosphate acceptor level | activation factor at 20 µM | 64,000 tested, under 10 active | purified TNAP, CDP-star luminescence, 100 mM DEA, 30 min; stronger effect = higher value; scale: 0 levamisole-inhibited, 1 vehicle-only enzyme | AID 813, 2007 | Alkaline phosphatase, tissue-nonspecific isozyme (Homo sapiens), P05186;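 active = activation factor of at least 2 at 20 µM, relative to controls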
Ec RNAP inh = E. coli RNAP inhibitors, biochemical; inhibition, %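 (tested at 10 µM)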; DNA-directed RNA polymerase subunit beta (Escherichia coli (strain K12)), P0A8V2; 0.2% of 62,000 active; AID 559, 2006; E. coli RNA polymerase, fluorescence transcription assay; in the data active = inhibition above about 20%;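 note: 0% = enzyme without compound and 100% = no enzyme blank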
AP complement = alternative complement pathway inhibitors, primary screen, biochemical, ELISA, human serum, orthogonally pooled compounds. 0.08% of 62,000 active. LPS-coated ELISA, C3 deposition; tested in compound mixtures. AID 1235, 2008. inhibition, % at 5 µM;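 active = inhibition above 30% in each of the two pooled mixtures holding the compound, so the lower value exceeds 30%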;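 note: 0% = serum in Mg-EGTA without compound and 100% = EDTA serum blank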
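Assay system: human serum alternative complement pathway, C3 deposition on LPS-coated wells; Dosing: 5 µM per compound in ten-compound mixtures; Detection: Anti-C3 ELISA, OD 450 nm; Buffer or medium: Mg2+-EGTA GVB++ buffer containing human serum at 1:15 dilution; Timing: 1 h at 37 °C; Replication: two different pools per compound.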
Active calls of the source: *; nt = not tested or not shown.

SMILES	RORa activator	MT1-MMP txn act	SF-1 act	TNAP act DEA	Ec RNAP inh	AP complement
CCC(=O)Nc1sc2c(c1C#N)CC(C)(CC)OC2 (stereo not drawn)	nt	1.3	nt	nt	nt	nt
COC(=O)c1sc(NC(=O)Cc2cccs2)nc1C	28	1.3	44	0.9	2	6
C#CCn1c(=NC(=O)c2cccs2)sc2cccc(OC)c21	79*	1.3	76*	0.9	2	23
O=C(Nc1nnc(Cc2ccccc2)s1)c1cccs1	23	1.3	81*	0.9	0	-6
c1cc(-c2nc3cc(Oc4ccc5oc(-c6ccncc6)nc5c4)ccc3o2)ccn1	-4	1.1	2	1.1	-5	18
Cc1ccc2nc(-c3ccc(NC(=O)c4ccco4)cc3)[nH]c2c1	31	1.3	50*	0.9	0	19
COC(=O)c1ccc(-c2nc3ccc(C)cc3o2)cc1	68*	0.6	46	0.9	3	14
COc1ccc(-c2cc3nc(C)cc(C)n3n2)c(OC)c1	25	0.9	1	0.9	4	-1
CCc1c2c(nc3ccc(N(C)C)cc13)-c1cccc(=O)n1C2	nt	1	nt	nt	nt	nt
COc1ccc(-n2ncc3c(NCCCN4CCOCC4)ncnc32)cc1	26	1.2	53*	0.9	9	8
CCC(CO)Nc1ncnc2c1cnn2-c1ccc(OC)cc1 (stereo not drawn)	61*	1	101*	1	14	20
O=c1oc(-c2cccs2)nc2ccccc12	nt	1.1	nt	nt	nt	nt
CCOC(=O)CSc1nc2cc(OCC)ccc2cc1C#N	53*	1.7	2	0.9	8	10
Cn1nnnc1SCc1ccc(C(=O)Nc2nccs2)cc1	44	1.7	57*	0.9	2	12
CC(=O)c1sc(NC(=O)c2ccc(Cn3cc(Br)cn3)o2)nc1C	-9	1	-10	0.9	2	11
O=C(c1cc2c(=O)oc3ccccc3c2s1)N1CCOCC1	46	1.2	29	1	-2	4
Cc1cccn2c(=O)c3cc(C(=O)N4CCc5ccccc54)n(C)c3nc12	-17	1.2	4	1.1	9	7
O=C(c1cc2c(=O)n3ccccc3nc2s1)N1CCOCC1	24	1.5	60*	0.9	-9	12
CCC/C=C(\CCC)C(NS(=O)(=O)c1ccc(C(F)(F)F)cc1)c1ccc(C(=O)OC)cc1 (stereo not drawn)	nt	1.3	nt	nt	nt	nt
CC1CCN(CCCNC(=O)Cc2c(C(=O)O)n(C)c3ccccc23)CC1	21	1.1	-6	1	2	6
O=C(CC(SCc1ccco1)c1ccc(O)cc1)c1cccs1 (stereo not drawn)	87*	1.7	31	0.6	3	-4
Cc1onc(-c2ccccc2)c1C(=O)Nc1sc2c(c1C#N)CCC2	16	1.1	24	0.9	-2	-2
CC(C)Oc1cc(O)c2c(=O)c(-c3ccc(O)cc3)coc2c1	46	1	58*	0.9	9	11
Cc1cc(C(=O)Nc2sc3c(c2C#N)CCC3)no1	60*	1.2	116*	1	13	8
O=C1CCn2nc(-c3ccc(Cl)cc3)cc2N1	61*	1.5	31	0.9	1	18
SMILES	RORa activator	MT1-MMP txn act	SF-1 act	TNAP act DEA	Ec RNAP inh	AP complement
COc1cc(NC(=O)CC(C)C)ccc1NC(=O)c1ccco1	80*	1.3	44	0.9	3	1
COc1ccccc1CC(=O)Nc1ccc(-c2noc(COc3ccc(Br)cc3)n2)cc1	nt	0.9	nt	nt	nt	nt
CS(=O)(=O)NCCC1=CCCCC1	-19	1.1	-5	0.9	5	2
Cc1cc(C(=O)CSc2nnnn2C)c(C)n1-c1ccc2c(c1)OCCO2	36	1.6	54*	1	6	-10
COc1cccc2c1C(=O)c1c(O)c3c(c(O)c1C2=O)C[C@@](O)(C(=O)CO)C[C@@H]3O[C@H]1C[C@H](N)[C@H](O)[C@H](C)O1	-63	0.5	-80	0.7	32*	-16
O=C(O)CSCCC(=O)Nc1ccc(F)cc1	-2	1.3	-9	1	6	4
N#Cc1c(/N=C/N2CCOCC2)sc2c1CCCCC2	91*	1.3	83*	1	13	-6
O=C1COc2ccc(OCc3ccc(F)cc3)cc21	78*	1.3	8	0.9	-1	8
COc1cccc(C(=O)Nc2cnc(NC(=O)c3ccco3)cc2C)c1	14	1.2	16	0.9	6	-1
CCNC(=O)CC1C(=O)N(c2ccccc2)C(=O)N1Cc1ccc(OC)cc1 (stereo not drawn)	2	1	17	1	-6	2
O=C(OC1CCCCC1)c1ccc(NC(=O)c2ccco2)cc1	49*	1.5	60*	0.9	4	17
Cn1ncc2c1ncn1nc(COc3ccc4ccccc4c3)nc21	10	1.1	3	0.8	8	1
CCc1cc2c(SCC(=O)c3cccs3)ncnc2s1	36	1.2	18	0.9	24*	-1
CC1CCCN(C(=O)CSc2nnc3n(C4CCCC4)c(=O)c4ccccc4n23)C1 (stereo not drawn)	-14	1.2	-8	1	-2	35*
Cc1cc(NC(=O)COC(=O)c2cc(S(=O)(=O)N3CCOCC3)ccc2N2CCCCC2)no1	nt	1.3	nt	nt	nt	nt
Cc1ccc(SCCC(=O)N2CCOCC2)cc1	51*	1.4	47	1	2	3
O=C(Nc1ccc(Cl)cn1)C1CCCN1S(=O)(=O)c1ccccc1 (stereo not drawn)	-2	1.1	12	0.8	8	nt
CCOc1ccc2nc(-c3ccccc3)[nH]c2c1	67*	0.6	27	0.8	1	0
Cc1ccc(C2NC(=O)Cc3ccccc32)cc1 (stereo not drawn)	nt	1	nt	nt	nt	nt
O=C(Nc1cc(C(F)(F)F)ccc1N1CCOCC1)C1Cc2ccccc2CN1C(=O)c1ccco1 (stereo not drawn)	-2	1.2	-12	0.9	3	12
O=C(CCn1nnc2ccccc21)N1CCC(O)(c2cccc(F)c2)CC1	-9	1	-1	1	7	15
O=C(Cn1c(NCCO)nc2ccccc21)NCCc1ccc(F)cc1	nt	1.1	nt	nt	nt	nt
O=C(Nc1ccc(Br)c(Cl)c1)c1ccco1	76*	1.5	92*	1	7	1
CCCSc1nnc(NC(=O)Nc2ccccc2)s1	37	1.1	53*	0.9	6	11

Screens as filed in PubChem BioAssay.
